Series [1] is described as follows: Distribution coefficient, log D at pH 7.4. Type of series: physicochemical. The note with it: octanol/water. The method, boiled down:
(§1)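 Shake-flask partitioning between n-octanol and phosphate buffer pH 7.4; phases mixed 15 min, centrifuged at 1 · 10⁴ rpm for 5 min, separated. Each layer diluted tenfold and analysed by HPLC (UV detection 228–232 nm, methanol/water 80:20 eluent). D7.4 calculated from the layer concentrations; triplicate, mean reported.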

Series [2] can be described thus: Partition coefficient, log P of the compound. Type of series: physicochemical. The conditions noted are these: octanol/water. In a few lines:
as §1

The nature of series [3]: Half life of hydrolysis in hydrochloric acid buffer at pH 1.2. The series is classed as ADME. In a few lines: (§2)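 Non-enzymatic chemical hydrolysis at 37 °C in 0.2 M hydrochloric acid buffer pH 1.2 (simulated gastric fluid) or 0.2 M phosphate buffer pH 7.4. 25 mM dioxane stock diluted 1:10 into thermostated buffer. Remaining ester followed by HPLC. Pseudo-first-order k_obsd fitted, and t1/2 derived from it.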

Series [4] can be described thus: Half life of hydrolysis in phosphate buffer at pH 7.4. The series is classed as ADME. In a few lines:
as §2

A word on the Log D: it is the decadic logarithm of the distribution of all forms, ionised or not, between an organic phase and buffer at a given pH. As a reminder, the LogP is a log measure of how a compound divides between an organic and an aqueous phase. A low value points to a more hydrophilic compound. As for `NC(=O)OCC(O)COc1ccc(Cl)cc1` (stereo unspecified) [CHLORPHENESIN CARBAMATE], the “Log D” value in series [1] worked out at 1.44. Moreover, in series [2], the LogP is listed as 1.44.
The half-life is the time in which the quantity being followed falls by half. As to `Cc1ccccc1OCC(O)CO` (stereo unspecified) [MEPHENESIN], the half-life was 8.75 h in series [3] and 19.9 h in series [4]. Moreover, the “Log D” value in series [1] is recorded as 1.09. This compound also showed a LogP in series [2] of 1.09.
